Compounds with a hit are over-represented: about 3% of the library has one in this group of screens.
NPR1 activator = GC-A (human) enzyme activation. HEK293 GC-A cells, cGMP TR-FRET, EC30 ANP; 0% at EC30 ANP, 100% saturating ANP. activation, % at 10 µM. actives 0.14% (n = 370,000). AID 1671463; in the data active means activation above about 40%
Hep lipid drop = hepatic lipid droplet formation modulation | AML12 mouse hepatocytes, oleate lipid droplets, BODIPY imaging | inhibition, % at 6.5 µM | actives 0.4% (n = 240,000) | AID 1656;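 active means lipid droplet intensity inhibited by at least 50%, with more than 500 cells counted; inconclusive means wells with under 300 cells, treated as cytotoxic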
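System: AML12 hepatocytes (mouse). Probe or stimulus: oleic acid at 100 µM to induce lipid droplet formation. Times: overnight treatment with compound plus oleate. Detection: Image-based BODIPY and DAPI two-channel analysis. Evaluation: percent inhibition of filter-corrected integrated lipid droplet intensity per well.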
JMJD2C inh = inhibitors of human GASC-1 (JMJD2C) demethylase; inhibition, % at 2.35 µM; AID 2099; actives 0.069% (n = 330,000); GST-JMJD2C(1-420) H3K9me3 demethylation, DELFIA europium;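 active means more than half of a compound's replicate wells show inhibition beyond 50%, single wells judged on their own value; inconclusive means some, but no more than half, of replicates pass 50% inhibition; inactive means no replicate passes 50% inhibition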;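 further: signal counts dimethyl H3K9 product captured on neutravidin plate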
Target sequence (Q9H3R0 1-420 limits assumed): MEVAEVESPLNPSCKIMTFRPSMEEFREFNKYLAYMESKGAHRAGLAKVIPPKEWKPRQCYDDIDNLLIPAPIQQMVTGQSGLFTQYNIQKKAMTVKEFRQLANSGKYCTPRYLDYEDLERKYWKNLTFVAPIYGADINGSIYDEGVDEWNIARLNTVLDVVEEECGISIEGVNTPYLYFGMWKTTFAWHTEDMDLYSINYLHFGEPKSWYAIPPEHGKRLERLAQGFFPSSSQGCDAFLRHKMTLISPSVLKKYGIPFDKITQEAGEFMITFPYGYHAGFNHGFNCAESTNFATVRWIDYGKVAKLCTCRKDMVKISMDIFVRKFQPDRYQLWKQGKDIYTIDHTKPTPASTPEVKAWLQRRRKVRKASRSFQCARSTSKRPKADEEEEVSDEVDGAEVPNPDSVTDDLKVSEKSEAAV
aDG glyco act = alpha-DG glycosylation activation; activation, % at 10 µM; actives 0.22% (n = 360,000); Pro5-aDG cells, alpha-DG glycosylation AlphaScreen (IIH6); 0% Pro5, 100% B10-LARGE cell signal; AID 624168;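 active means activation of at least 8% versus controls, or a plate z-score of at least 8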;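 further: Pro5 are CHO cells carrying HIG-tagged alpha-DG that lacks glycosylation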
GRIN3A LBD mod = modulates the human NR3A ligand-binding domain; Tm shift relative to glycine control, % at 25 µM; actives 2.5% (n = 340,000); NR3A LBD differential scanning fluorimetry, Tm shift; 0% = protein alone, 100% = glycine-bound protein;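 active means melting temperature shift of at least 10% of the positive control shift, at one fixed dose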
NPR2 activator = GC-B (human) receptor activation | actives 0.11% (n = 370,000) | AID 1920062 | P20594 | HEK293-GC-B cells, CNP EC30, cGMP TR-FRET; 0% at EC30 CNP, 100% saturating CNP | activation, % at 10 µM;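 active means activation at 10 µM reaching about 35% in either raw or pattern-adjusted values, limit read from the data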
Hits are given with their value; n = inactive; u = inconclusive; x = not tested or not shown.

SMILES	NPR1 activator	Hep lipid drop	JMJD2C inh	aDG glyco act	GRIN3A LBD mod	NPR2 activator
CN(C)S(=O)(=O)c1cccc(N=C2NN=C(c3ccccc3)CS2)c1	n	n	n	x	n	n
Cc1ccc2nc(NC(=O)c3ccc4c(c3)OCO4)sc2c1	n	x	n	n	n	n
COc1cccc(/C=C2\CC3(OC(=O)c4ccco4)CCCN2C3)c1 (stereo unspecified)	n	x	x	x	x	n
COc1ccc(-n2c(SCC(=O)N(CC(C)C)CC(C)C)nnc2-c2ccncc2)cc1	n	x	x	x	x	n
COc1cccc(NCc2cc(=O)oc3cc(C)c(O)cc23)c1	n	n	n	n	n	n
COC(=O)C[C@H]1C=C[C@@H](NC(=O)Nc2c(C)noc2C)[C@@H](CO)O1	n	x	x	n	x	n
O=C1ON=C(c2ccccc2)/C1=C/c1ccc(OS(=O)(=O)c2ccccc2)cc1	n	n	n	n	n	n
O=C(Nc1ccc(NS(=O)(=O)c2ccccc2)cc1)c1ccc(Cl)cc1	n	n	n	n	n	n
COc1ccc2nc(SCC(=O)C(C)(C)C)[nH]c2c1	n	n	n	n	123	n
Cc1cc(NCCN2CCOCC2)n2nc(C)c(-c3ccccc3)c2n1	n	n	n	n	n	n
Cc1nc(C)c(-c2csc(Nc3ccc(C(=O)O)c(O)c3)n2)s1	n	n	n	n	n	n
COc1ccc(/C(C)=N\NC(=O)c2ccco2)cc1	n	x	x	x	x	n
CC(=O)N1CCc2cc(S(=O)(=O)NCCC(=O)N(C)Cc3ccccc3F)ccc21	n	x	x	x	x	n
O=C(NCc1ccco1)c1ccc(-c2ccc3nccn3c2)cc1	n	x	x	n	x	n
Cc1cc(N2CCC(C)CC2)n2ncc(-c3ccccc3)c2n1	n	x	n	n	12.8	n
CCN(CCOC(=O)Nc1ccc(Cl)cc1)C(=O)Nc1ccc(Cl)cc1	n	x	x	x	x	n
COc1cccc(NC(=O)CN(C)C(=O)c2ccccc2OCC(=O)Nc2cccc(C(F)(F)F)c2)c1	n	x	n	n	n	n
Cc1cc(NCCN2CCOCC2)n2ncc(-c3ccccc3)c2n1	n	x	n	n	12.8	n
O=C(NC(NC(=S)Nc1ccc(Cl)c(Cl)c1)C(Cl)(Cl)Cl)c1ccco1 (stereo unspecified)	n	x	n	n	n	n
CCOc1ccc(NC(=O)/C=C/c2ccccc2)c([N+](=O)[O-])c1	n	n	n	n	15	n
Cc1ccc(CNC(=O)c2ccc(N3CCCC3=O)cc2)cc1	n	x	n	n	n	n
O=C(NNc1ccc(C(F)(F)F)cc1[N+](=O)[O-])c1ccc(NS(=O)(=O)c2ccc(F)cc2)cc1	n	n	n	n	22	n
O=C(Nc1ccccc1)c1ccc(NC(=O)C2CC2)cc1	n	n	n	n	16	n
CCOC(=O)c1ccc(NC(=O)c2nc[nH]c2C(=O)NCCNC(=O)c2[nH]cnc2C(=O)Nc2ccc(C(=O)OCC)cc2)cc1	n	x	n	n	15	n
O=C(O)CCC1c2cc3c4cc2OC2Oc5cc6c(cc51)C(CCC(=O)O)c1cc5c7cc1OC(O6)c1cc6cc(c1)Oc1cc(cc(C(=O)O)c1)Oc1cc8cc(c1)C(Oc1cc(c(cc1C5CCC(=O)O)C3CCC(=O)O)OC(O4)c1cc(cc(c1)Oc1cc(cc(C(=O)O)c1)O8)Oc1cc(cc(C(=O)O)c1)Oc1cc(cc2c1)Oc1cc(cc(C(=O)O)c1)O6)O7 (stereo unspecified)	x	x	100.9	x	x	x
SMILES	NPR1 activator	Hep lipid drop	JMJD2C inh	aDG glyco act	GRIN3A LBD mod	NPR2 activator
COc1ccc(OC)c(S(=O)(=O)Nc2ccc(O)c3ccccc23)c1	n	n	n	3.2	n	n
C#CCCN([C@H](C(=O)OC)C(C)CC)S(=O)(=O)c1ccccc1Br (stereo partly specified)	n	x	x	x	x	n
CCCOC(=O)c1ccc(Oc2c(-c3ccc(OCC)cc3O)n[nH]c2C)cc1	n	n	n	n	30	n
CCCCOc1ccc(C(=O)NC2CCCCN(CC)C2=O)cc1 (stereo unspecified)	n	x	x	x	x	n
Clc1ccc2c(c1)nc1n2CCCC1	n	n	n	n	15.0	n
O=C(COc1ccc(/C=N/NC(=O)c2ccc(O)cc2)cc1)Nc1cccc([N+](=O)[O-])c1	n	n	n	n	31	n
CCCCN(C)C(=O)C1CCN(S(=O)(=O)c2ccc3[nH]c(=O)oc3c2)CC1	n	x	x	x	x	n
COc1cc2ccccc2cc1C(=O)N/N=C/c1cccnc1	n	n	n	n	82.9	n
Cc1ccnc(Nc2nc(-c3ccc(O)cc3)cs2)c1	n	n	n	n	18	n
Cc1ccc(CNC(=O)OC(C)(C)C)c(/C=C/S(=O)(=O)NC2CCCC2)c1	n	x	x	x	x	n
O=c1oc2ccccc2cc1-c1csc(Nc2nc3c(F)cccc3s2)n1	n	n	n	n	23	n
O=C(N[C@H](Cc1ccccc1)C(=O)N1CCN(c2ccc(Cl)cn2)CC1)[C@H]1O[C@@H](n2ccc(=O)[nH]c2=O)[C@H](O)[C@@H]1O	n	x	x	x	x	n
COc1ccc(NC(=O)Nc2ccc(Br)c(C)c2)cc1	n	n	n	n	25	n
Nc1nc(Nc2ccccc2)nc(NCc2ccco2)c1[N+](=O)[O-]	47	n	n	n	n	n
CCCCN1CCN(C(=O)Cn2c(=O)c3ccccc3n(CC)c2=O)CC1	n	x	x	x	x	n
O=C(Nc1ccc(Cl)c(S(=O)(=O)Nc2ccccc2Cl)c1)c1cccs1	n	n	n	n	31	n
Cn1cc(C2(c3c[nH]c4ccccc34)CCN(C(=O)OC(C)(C)C)CC2)c2ccccc21	n	x	x	x	x	n
NS(=O)(=O)c1ccc2nc(NC(=O)c3ccc4ncsc4c3)sc2c1	x	n	n	n	29.7	x
CCn1c(SCC(=O)NN=Cc2cc(OC)ccc2OC)nnc1-c1ccc(OC)cc1	n	x	x	x	x	n
N#CCC[C@H]1CC[C@]2(CCCN(S(=O)(=O)c3ccccc3)C2)O1	n	x	x	x	x	n
Cc1cnn(C(=O)c2ccccc2Br)c1	n	n	85	x	n	n
Cc1ccccc1NC(=O)CSc1nc(O)cc(=O)n1C	n	n	n	n	12	n
CCOC(=O)Cn1ccc(NC(=O)c2ccc(F)cc2)n1	50	n	n	n	n	n
CC(=O)Nc1ccc2oc(-c3cc(F)c(F)cc3Cl)nc2c1	58	n	n	n	n	n
CC1(C(=O)NCc2cccc(C(F)(F)F)c2)CCN1CCc1ccccc1 (stereo unspecified)	n	x	x	n	x	n
SMILES	NPR1 activator	Hep lipid drop	JMJD2C inh	aDG glyco act	GRIN3A LBD mod	NPR2 activator
COc1ccc(C(=O)C(=NNc2ccccc2)c2ccc(OC)cc2)cc1	n	x	x	n	12.6	n
COc1ccc(NC(=O)Nc2cc(C)ccc2OC)cc1	n	n	n	n	n	n
CCNC(=S)NNC(=O)c1cc(-c2ccc(OC)cc2)nc2ccccc12	n	n	n	n	n	n
O=C(Nc1ccc(-c2nc3ncccc3o2)cc1)c1ccco1	n	n	n	n	n	n
CCCCCC[C@@H](CN(CCCC)S(C)(=O)=O)c1ccccc1	n	x	x	x	x	n
Cc1ccc(NC(=O)CN2C(=O)COc3ccc(S(=O)(=O)N4CCCC4)cc32)c(C)c1	n	n	n	n	n	n
COc1cc(C(=O)Nc2ccc(-c3nc4cc(C)ccc4o3)c(O)c2)cc(OC)c1OC	n	x	x	n	35	n
COC(=O)c1ccc(C)c(NC(=O)CCSc2ccc(Cl)cc2)c1	n	x	n	n	31	n
O=C(Nc1ccc(Cl)c(Cl)c1)Nc1ccc(Br)cc1F	n	n	n	n	40	n

Source: PubChem BioAssay
